T cruzi repl = inhibitors of intracellular T. cruzi growth, primary screen, luminescence, NIH3T3 host cells; T. cruzi beta-gal in NIH3T3, 90 h; inhibition, % (no concentration beside the values); 1.4% of 300,000 active; AID 1885, 2009;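 active means mean inhibition across valid replicates above about 55%, limit read from the data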;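 further: signal also drops with host cell toxicity which is not excluded here; higher percent means less beta-gal luminescence so fewer parasites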
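Incubation – ≥90 h infection period, 3 h prior cell attachment · System – NIH/3T3 fibroblasts plus reporter T. cruzi · Doses – compound pinned at 50 nL/well, DMSO · Read-out basis – percent inhibition of parasite-derived β-gal signal · Signal – luminescent β-galactosidase signal after 60 min lysis · Also added – 5000 T. cruzi trypomastigotes/well · Medium – Low-serum DMEM with 2% FBS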
Lipid droplet = inhibitors of hepatocyte lipid droplet formation, primary screen, imaging, high-throughput imaging, BODIPY stain; AML12 mouse hepatocytes, oleate lipid droplets; inhibition, % at 6.5 µM; 0.4% of 240,000 active; AID 1656, 2009;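 active means lipid droplet intensity inhibited by at least 50%, with more than 500 cells counted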
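Technique: fluorescence imaging, 20x objective, two fields per well / Assay system: AML12 hepatocytes (mouse) / Measure: % inhibition of lipid droplet signal / Doses: 6.5 µM single-point dosing / Incubation: overnight exposure / Reagent: 100 µM oleic acid challenge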
Lmaj promast = Leishmania major promastigote growth inhibition, primary screen; Leishmania major promastigotes, resazurin fluorescence viability; inhibition, % at 10 µM; 9% of 200,000 active; AID 1063, 2008; in the data active means inhibition above about 50%;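 further: promastigotes grown with compound for 44 hours at 28 °C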
DTT redox prof = compounds producing H2O2 with reducing agent – biochemical, NIH compound library profiling, artefact control for MLSCN library redox annotation, primary screen. activation, % at 10 µM. AID 878, 2007. DTT-dependent redox cycling H2O2, phenol red/HRP absorbance; 100% = 100 µM peroxide control, 0% = buffer. 0.03% of 200,000 active;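 active means activation of at least 50% relative to the plate's high and low controls in the primary single-dose screen; inactive means activation below 50%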;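 further: compound incubated with DTT at 0.8 mM final as the reducing agent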
MPTP inh = mitochondrial permeability transition pore inhibitors, primary screen, biochemical, isolated mouse mitochondria, absorbance; inhibition, % at 10 µM; 1.4% of 360,000 active; Ca2+ swelling absorbance, 30 min;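 active means inhibition of 50% or more, scaled per plate between neutral and stimulator controls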
A number is an active result; i = inactive; nt = no result shown. Shown is part of a subset that was picked to be rich in hits.

SMILES	T cruzi repl	Lipid droplet	Lmaj promast	DTT redox prof	MPTP inh
CC(C)N(CCNS(=O)(=O)c1ccc(Cl)cc1)C(C)C	i	i	57	i	i
COc1ccc(NC(=S)NCCc2c(C)[nH]c3ccc(OC)cc23)cc1	i	i	62	i	i
O=C(NC1CC1)C1=NOC(CNc2ncc(C(F)(F)F)cc2Cl)C1 (centres undefined)	i	i	i	i	i
CCCCCN(C(=O)CCC(=O)OCC(=O)c1ccc(C(C)CC)cc1)c1c(N)n(CCCC)c(=O)[nH]c1=O (centres undefined)	i	nt	nt	nt	i
CCN(CC)S(=O)(=O)c1cc(C(=O)Nc2cc(Cl)ccc2N2CCN(C)CC2)ccc1Cl	i	i	100	i	i
O=[N+]([O-])c1ccc(S(=O)(=O)c2ccccc2)nc1	73	i	nt	nt	i
O=C(Nc1ccc(OCC(=O)N2CCC(Cc3ccccc3)CC2)cc1)c1ccco1	i	i	51	i	i
COC(=O)C1CCN(CCCOc2ccc(CN3CCN(c4ccc([N+](=O)[O-])cc4)CC3)cc2)CC1	i	i	95	i	i
Cc1ccc(C(=O)N2CC3(C(C)C)CN(C(=O)c4ccc(C)cc4)CC(C(C)C)(C2)C3=O)cc1	i	i	95	i	i
O=C(Oc1cncc(Cl)c1)c1ccco1	i	i	i	i	i
Nc1c(C(=O)NCc2ccco2)c2nc3ccccc3nc2n1CCc1ccc(F)cc1	i	i	99	i	i
Cc1ccc(C(C)C)c(OCC(=O)NCC(c2cccs2)N2CCOCC2)c1 (centres undefined)	i	nt	nt	nt	i
O=C(N/N=C/c1ccc(Br)o1)/C(=C/c1ccc([N+](=O)[O-])cc1)NC(=O)c1ccccc1	i	nt	57	i	i
CCCNC(=O)C1(S(=O)(=O)c2ccccc2)CC=CC1	i	i	nt	nt	i
COCCNCCCCOc1ccc(C)cc1[N+](=O)[O-]	i	i	74	i	i
Clc1ccccc1-c1nc(-c2ccccc2)n[nH]1	i	nt	i	i	i
COc1cc(CNn2cn[nH]c2=S)cc(Br)c1OCc1ccccc1F	i	i	i	i	i
S=C(Nc1ccccc1Cl)N(Cc1ccccc1)Cc1cccnc1	61.5	i	91.5	i	i
O=C(CCN1C(=O)/C(=C/c2cccs2)SC1=S)Nc1ccccc1O	i	i	nt	nt	i
C=CCc1c(C)nc(-c2ccccc2)nc1N/N=C/c1ccncc1	55	i	68	i	i
N#Cc1ccccc1OCCOCCNC1CCCC1	i	i	82	i	i
Cc1ccoc1C(=O)NCCNc1ccc(Cl)cc1[N+](=O)[O-]	i	i	83.4	i	i
CC(=O)Nc1ccc(S(=O)(=O)NCCC(=O)OCC(=O)c2ccccc2)cc1	i	nt	nt	nt	i
CCN(CC)S(=O)(=O)c1ccc(N2CCOCC2)c(NC(=O)C23CC4CC(CC(Cl)(C4)C2)C3)c1	i	i	56	i	i
CCNc1ccc(C(=O)OCC(=O)N(Cc2ccccc2)C(C)(C)C)cc1[N+](=O)[O-]	i	i	i	i	i
SMILES	T cruzi repl	Lipid droplet	Lmaj promast	DTT redox prof	MPTP inh
COC(=O)c1ccc(CNS(=O)(=O)c2ccc3ccccc3c2)cc1	i	i	nt	nt	i
Cc1ccc(Sc2ncccc2C(=O)O)c(C)c1	i	i	i	i	i
Cc1ccc(NC(=O)C2(c3ccccc3)CC2(Cl)Cl)cc1C (centres undefined)	i	nt	67	i	i
O=C(c1n[nH]c2ccccc12)N1CCN(S(=O)(=O)c2ccc(Cl)cc2)CC1	nt	nt	nt	nt	i
COc1cccc(C(c2nnnn2Cc2ccccc2)N2CCN(C3CCCC3)CC2)c1OC (centres undefined)	i	nt	97.7	i	i
Cn1c(=O)c(=O)n(C)c2cc([N+](=O)[O-])c([N+](=O)[O-])cc21	i	i	80	i	i
Clc1ccc(Cn2cccn2)cn1	i	i	i	i	i
COc1ccccc1C1CCN(Cc2ccc3ccccc3c2)CC1	59	nt	nt	nt	i
O=C(Cn1cnc([N+](=O)[O-])n1)N/N=C/c1ccc2ccccc2c1	62	i	96	i	i
Cc1nc(N)nc(N)c1CCCc1ccc(Cl)c(Cl)c1	62	nt	nt	nt	i
CCOC(=O)C1CCN(C(=O)c2ccc(N3CCCC3=O)cc2)CC1	nt	nt	nt	nt	i
C=CCSc1nnc2c(n1)OC(C)=Nc1ccc(Br)cc1-2	i	i	i	i	i
Fc1ccc(-n2cc(CNCCc3cccnc3)c(-c3ccccc3Cl)n2)cc1	i	i	57	i	i
Nc1c(C(=O)NCCN2CCOCC2)c2nc3ccccc3nc2n1CCc1ccccc1	i	nt	70	i	i
CCOc1ccccc1OCCn1ncc2ccc(OC)c(OC)c2c1=O	i	nt	i	i	i
O=C(O)COc1ccc(/C=N/NC(=O)c2cn(-c3ccccc3)nc2-c2ccccc2)cc1	i	i	nt	nt	i
COC(=O)CN1C(=S)N(c2ccc(OC)cc2)C(=O)/C1=C/c1ccc(OC)cc1	i	i	53.8	i	i
CN(C)CCn1c2c(c(SCC(=O)Nc3cccc4ccccc34)nc1=O)CCC2	i	nt	nt	nt	i
CCCCOCCCNC(=O)C[C@@H]1C[C@@]2(C(=O)OC)CCCCC=C2N(Cc2ccccc2)C1=O	nt	nt	nt	nt	i
Cn1c(=O)n(C)c2cc(S(=O)(=O)NCc3ccco3)ccc21	i	nt	i	i	i
Cc1coc2c1C(=O)C(=O)c1c-2ccc2c1CCCC2(C)C	i	i	98	i	i
Cc1cc(NCCCn2ccnc2)n2ncc(-c3ccc(Cl)cc3)c2n1	i	nt	100	i	i
Cc1c2c(n3c(nc4ccccc43)c1C#N)N(c1ccccc1)CC2	nt	i	52.6	i	nt
CC1CCN(c2nc(-c3cccnc3)nc3scc(-c4ccccc4)c23)CC1	i	i	i	i	i
Cc1cc(NC(=O)CSc2ncccc2C(=O)O)no1	i	i	i	i	i
SMILES	T cruzi repl	Lipid droplet	Lmaj promast	DTT redox prof	MPTP inh
COC(=O)c1cccc(-c2ccc(C(c3c(C)[nH][nH]c3=O)c3c(C)[nH][nH]c3=O)o2)c1	i	i	92	i	i
CN(C)CCCNC(=O)c1ccc(-c2ccccc2)cc1	i	nt	86	i	i
COC(=O)c1ccc(NC(=O)C(OC)c2ccccc2)cc1 (centres undefined)	i	i	i	i	i
CCCC(=O)NC(c1ccc(N(C)C)cc1)c1c(O)ccc2ccccc12 (centres undefined)	i	i	100	i	i
Cc1ccc(C)c(OCC(O)CN2CCN(CCN3C(=O)c4cccc5cccc(c45)C3=O)CC2)c1 (centres undefined)	i	i	100	i	i
O=c1c2ccccc2ncn1CCCOc1ccccc1[N+](=O)[O-]	i	nt	i	i	i
C/C(=N\O)C(C)(C)Nc1ccccc1F	i	i	nt	nt	i
COc1ccc2cc(C(=O)Nc3ccc(O)cc3)sc(=O)c2c1OC	i	i	100	i	i
